# Experimental data published in ChEMBL document CHEMBL3351600, “Sulfur, selenium and tellurium pseudopeptides: synthesis and biological evaluation” (Bioorg Med Chem, 2014).
# Activity calls are given as the source filed them. The calls are words filed in the database; no cut-off is given here.
# Columns and labels:
# Pseudomonas aeruginosa = experiment: Antimicrobial activity against Pseudomonas aeruginosa assessed as inhibition at 20 ug/6 mm disk after 1 to 2 days by agar diffusion assay; type: functional
# Procedure, shortened: (§1)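 Standard agar diffusion: 6-mm paper disks loaded with 20 µg of compound were placed on inoculated plates. Inhibition-zone diameter (mm) was read after 1 and 2 days of growth.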
# Aspergillus niger = experiment: Antimicrobial activity against Aspergillus niger assessed as inhibition at 20 ug/6 mm disk after 1 to 2 days by agar diffusion assay; type: functional; procedure, shortened: as §1
# [1] = Lipophilicity, log K of the compound by HPLC analysis
# Saccharomyces cerevisiae = experiment: Antimicrobial activity against Saccharomyces cerevisiae assessed as inhibition at 20 ug/6 mm disk after 1 to 2 days by agar diffusion assay; type: functional; procedure, shortened: as §1
# [2] = Octanol-water partition coefficient, log P of the compound by HPLC analysis; type: physicochemical
# Procedure, shortened: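 Lipophilicity was measured by reversed-phase HPLC on a Nucleosil C18 column with isocratic water/methanol (3:1) at 0.5 ml/min and UV detection at 230 and 245 nm. Dead time was set with thiourea (t0 0.728 min). Retention factor was k = (tR − t0)/t0, and log P came from a calibration against at least six reference compounds.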
# Candida albicans = experiment: Antimicrobial activity against Candida albicans assessed as inhibition at 20 ug/6 mm disk after 1 to 2 days by agar diffusion assay; type: functional; procedure, shortened: as §1
# Escherichia coli = experiment: Antimicrobial activity against Escherichia coli tolC assessed as inhibition at 20 ug/6 mm disk after 1 to 2 days by agar diffusion assay; type: functional; procedure, shortened: as §1
# A-431 [3] = experiment: Reduction in ROS in human A431 cells assessed as decrease in hydrogen peroxide level at 1 to 100 ng/ml after 1 hr by DCHFA assay; type: functional, cell-based
# Procedure, shortened: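 A-431 cells (10^5 per well) were treated with a range of compound concentrations for 1 h. They were then loaded with DCHFA probe for 30 min in the dark. Fluorescence (ex 485/em 528 nm) was read immediately and expressed as arbitrary units per 10^5 cells.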
# [4] = Cytotoxicity against human fibroblasts assessed as cell viability after 24 hrs incubation by MTT assay; type: cell-based; details: Fibroblast
# Procedure, shortened: (§2)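 Cell lines came from DSMZ; primary human fibroblasts served as non-cancer controls. Cells were grown in medium with 10% FCS, seeded at 50,000 cells/ml, and grown 2 days at 37 °C, 10% CO2. Serial dilutions were then added for 24 h. MTT (final 0.5 mg/ml) was added for 2 h. Formazan was pelleted, PBS-washed, dissolved in isopropanol/0.4% HCl and read at 590 nm. Two parallel experiments were run. IC50 was taken as the concentration giving 50% of untreated-control absorbance.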
# Klebsiella pneumoniae = experiment: Antimicrobial activity against Klebsiella pneumoniae assessed as inhibition at 20 ug/6 mm disk after 1 to 2 days by agar diffusion assay; type: functional; procedure, shortened: as §1
# Staphylococcus aureus = experiment: Antimicrobial activity against Staphylococcus aureus assessed as inhibition at 20 ug/6 mm disk after 1 to 2 days by agar diffusion assay; type: functional; procedure, shortened: as §1
# Mycolicibacterium phlei = experiment: Antimicrobial activity against Mycobacterium phlei assessed as inhibition at 20 ug/6 mm disk after 1 to 2 days by agar diffusion assay; type: functional; procedure, shortened: as §1
# MCF7 [5] = experiment: Cytotoxicity against human MCF7 cells assessed as cell viability after 24 hrs incubation by MTT assay; type: functional, cell-based; details: MCF7, 24 h; procedure, shortened: as §2
# A-431 [6] = experiment: Cytotoxicity against human A431 cells assessed as cell viability after 24 hrs incubation by MTT assay; type: functional, cell-based; details: A-431, 24 h; procedure, shortened: as §2
# Micrococcus luteus = experiment: Antimicrobial activity against Micrococcus luteus assessed as inhibition at 20 ug/6 mm disk after 1 to 2 days by agar diffusion assay; type: functional; procedure, shortened: as §1
# MCF7 [7] = experiment: Cell cycle arrest in human MCF7 cells assessed as accumulation at G0/G1 phase after 30 mins by propidium iodide staining-based flow cytometric analysis; type: functional
# Procedure, shortened: (§3)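 MCF-7 cells (10^6) were treated with compounds for 24 h alongside a methanol vehicle control. They were fixed in cold 70% methanol at 4 °C for one day, washed in PBS and permeabilised with 0.1% saponin in PBS. They were then stained with propidium iodide plus RNase (1 mg/ml) for 30 min, and DNA-content distribution was read by FACScan flow cytometry.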
# PtK2 [8] = experiment: Induction of morphological changes in Potorous tridactylus PtK2 cells assessed as lysis of ER and disappearance of actin stress fiber after 24 hrs by immunofluorescence microscopy; type: functional, cell-based
# Procedure, shortened: (§4)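 PtK2 cells were grown on coverslips and treated at semi-confluence for 24 h. Fixation was either 3.7% paraformaldehyde followed by 0.1% Triton X-100 for 5 min, or ice-cold methanol/acetone (50:50) for 10 min. ER was stained with anti-GRP94 and tubulin with anti-α-tubulin (primary and Alexa 488 secondary antibodies, 45 min each). Actin was stained with phalloidin-Alexa 594 for 45 min and nuclei with DAPI. Imaging was by fluorescence microscopy.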
# A-431 [9] = experiment: Reduction in ROS in human A431 cells assessed as decrease in hydrogen peroxide level at 0.1 to 10 ng/ml after 1 hr by DCHFA assay; type: functional, cell-based
# Procedure, shortened: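 A-431 cells were seeded at 10^5 per well and exposed to a range of compound concentrations for 1 h. They were then loaded with DCHFA probe for 30 min in the dark. Fluorescence was read immediately at ex/em 485/528 nm and expressed as arbitrary units per 10^5 cells.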
# PtK2 [10] = experiment: Induction of morphological changes in Potorous tridactylus PtK2 cells assessed as loss of typical shape after 24 hrs by immunofluorescence microscopy; type: functional, cell-based; procedure, shortened: as §4
# MCF7 [11] = experiment: Cell cycle arrest in human MCF7 cells assessed as accumulation at S phase […] by propidium iodide staining-based flow cytometric analysis; type: functional
# MCF7 [12] = experiment: Cell cycle arrest in human MCF7 cells assessed as accumulation at G2/M phase after 30 mins by propidium iodide staining-based flow cytometric analysis; type: functional; procedure, shortened: as §3
Compound,diameter of the inhibition zone (DIZ) (Pseudomonas aeruginosa) [mm],diameter of the inhibition zone (DIZ) (Aspergillus niger) [mm],log K [1],diameter of the inhibition zone (DIZ) (Saccharomyces cerevisiae) [mm],logP [2],diameter of the inhibition zone (DIZ) (Candida albicans) [mm],Retention_time [min],diameter of the inhibition zone (DIZ) (Escherichia coli) [mm],Activity (A-431 [3]),IC50 [4] [µM],diameter of the inhibition zone (DIZ) (Klebsiella pneumoniae) [mm],diameter of the inhibition zone (DIZ) (Staphylococcus aureus) [mm],diameter of the inhibition zone (DIZ) (Mycolicibacterium phlei) [mm],IC50 (MCF7 [5]) [µM],IC50 (A-431 [6]) [µM],diameter of the inhibition zone (DIZ) (Micrococcus luteus) [mm],Activity (A-431 [9]),other results
COc1ccc(N(CC(=O)NCCCSc2ccccc2)C(=O)c2ccccc2)cc1,0,0,-0.03,0,3.1,0,1.407,0,inactive,≥ 100,0,0,0,≥ 100,≥ 100,0,,
CC(C)(C)OC(=O)NCC(=O)OCC(=O)NCCC[Te]c1ccccc1,0,0,0.32,0,3.83,0,2.247,12,,19,15,16,14,0.3,10,7,Dose-dependent effect,Activity (MCF7 [7]): 91.61%; Activity (PtK2 [8]): Active; Activity (PtK2 [10]): Active; Activity (MCF7 [11]): 4.61%; Activity (MCF7 [12]): 3.78%
COc1ccc(N(CC(=O)NCCC[Se]c2ccccc2)C(=O)c2ccccc2)cc1,0,18,-0.03,0,3.1,0,1.412,0,inactive,≥ 100,0,0,0,≥ 100,≥ 100,0,,
COc1ccc(N(CC(=O)NCCCSc2ccccc2)C(=O)C#Cc2ccccc2)cc1,0,0,0.12,0,3.4,0,1.698,0,inactive,≥ 100,0,0,0,≥ 100,≥ 100,0,,
O=C(COC(=O)C#Cc1ccccc1)NCCC[Te]c1ccccc1,0,0,-1.04,0,0.9,0,0.794,0,,7,0,0,15,1,7,9,Dose-dependent effect,
COc1ccc(N(CC(=O)NCCC[Se]c2ccccc2)C(=O)/C=C/c2ccccc2)cc1,0,0,0.27,0,3.7,0,2.088,0,inactive,≥ 100,0,0,0,≥ 100,≥ 100,0,,
